Measurements reported in the RNAGym collection of RNA variant scans (doi:10.1126/science.aae0568).
Fewer inactive variants are shown than the library holds.

B1: tRNA (parent)
chain: GUUCCGUUGGCGUAAUGGUAACGCGUCUCCCUCCUAAGGAGAAGACUGCGGGUUCGAGUCCCGUACGGAACG

Variants of: B1
Experiment: yeast fitness relative to wild type (ratio to wild type); higher = fitter; tRNA-Arg(CCU), competitive growth, 37 C, YPD
Procedure, shortened: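 Variants of the tRNA-Arg(CCU) gene were chemically synthesised with a 3% per-site mutation rate across 69 sites and placed at the native genomic locus in Saccharomyces cerevisiae. Six parallel replicates of the pooled strains were competed in YPD at 37°C for 24 hours, and gene amplicons from the start and end populations were read by 100-nucleotide paired-end sequencing. Darwinian fitness relative to wild type was derived from changes in genotype frequencies. Genotypes required ≥ 100 starting reads, and estimates < 0.5 were set to 0.5.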

Row | Variant | yeast fitness
1 | GUUCCGCUGGCGUAAUGGUAACGCGUCUCCCUCCUAAGGAGAAGACUACGGGUAGGAGUCCCGUUCGGAACG [U7C G48A U54A C55G A65U] | ≤ 0.5
2 | GUUCCGCUGGCGUAAUGGUAACGCGUCUCCCUCCUAAGGAGAAGACUGUGGGUUCAAGUCCCGUCCGGAACG [U7C C49U G56A A65C] | 0.607
3 | GUUCCGCUGGCGUAAUGGUAACACGUCUCCCUGCUAAGGAGAAGACUGCGGGUUCGAGUCCCGUACGGAACG [U7C G23A C33G] | ≤ 0.5
4 | GUUCCGCUGGCAUAAUGGUAACGCGUCUCCCUCCUAAGGAGAAGCCUGUGGGUUCGAGUCGCGUCCGGAACG [U7C G12A A45C C49U C61G A65C] | ≤ 0.5
5 | GUUCCGCUGGCGUAAUGGUAACGCGUCUCCGUCCUAAGGAAAAGACUGCGGCUUCGAGUUCGGUAGGGAACG [U7C C31G G41A G52C C60U C62G C66G] | ≤ 0.5
6 | GUUCCGCUGGCGUAAUGAUAACGCGUCUCCAUCCUAAGGAGAAGACUGCGGGUUCCAGUCCCGUACGGAACG [U7C G18A C31A G56C] | ≤ 0.5
7 | GUUCCGCUGGCGUAAUGGUAACGCGUCUCCCUCCUAAGGAACAGACUGCCGGUUCGAGUCCCGUACGGUACG [U7C G41A A42C G50C A69U] | 0.556
8 | GUUCCGCUGGCGUAAUGGUAACGCGUCUCCCUCCUAAGGAACAGACUGCCGAUUCGAGUCCCGUACGGAGCG [U7C G41A A42C G50C G52A A70G] | ≤ 0.5
9 | GUUCCGCUGGCGUAAUGGUAACGCAUCACCCUCCUAAGGAGAAGACUCCGGGUUCGAGUCCCGUACGGACCG [U7C G25A U28A G48C A70C] | ≤ 0.5
10 | GUUCCGCUGGCGUAAUGGUAACGCGUCUCCCUCUUAAGGAGAAGACUGCGGGUUCGAGUCCCGUAUGGAACG [U7C C34U C66U] | ≤ 0.5
11 | GUUCCGCUGGCGUAAUGGUAACGCGUCUCCCUCCUAAGGAACAGACUGCCGGUUCGAGUCCCGUUCGGAACG [U7C G41A A42C G50C A65U] | ≤ 0.5
12 | GUUCCGCUGGCGUAAUGGUAACGCGUCUCCCUCCUAAGGAACAGACUGCCGGUUCGAGUCCCGUCCGGAACG [U7C G41A A42C G50C A65C] | ≤ 0.5
13 | GUUCCGCUGACGUAAUGGUAACGCGUCUCCCUCCUAAGGAGAAGACUGCCGGUUCGAGUCCCGUACGGAACG [U7C G10A G50C] | ≤ 0.5
14 | GUUCCGCUGGCGUAAUGGUAACGCGUCUCCCUCCUAAAGAGAAGACUGCGGGUUCGACUCCCGUACGGAACG [U7C G38A G58C] | 0.648
15 | GUUCCGCUGGCAGCAUGGUAACGCGUCUCCCUCCCAAGGAGAAGACUGUGGGUUCGAGUCCCGUACGGAACG [U7C G12A U13G A14C U35C C49U] | ≤ 0.5
16 | GUUCCGCUGGCGUAAUGCUAACGCGUCUCCCUCCUAAGGAGAAGACUGCGGGUUCGAGUCUCGUACGGAACG [U7C G18C C61U] | ≤ 0.5
17 | GUUCCGCUGGCGUAAUGGUAACGCGUCUCCCUCCUAAGGAGAAGACUCCGGGUUCGAGUCGCGUUCGGAACG [U7C G48C C61G A65U] | ≤ 0.5
18 | GUUCCGCUGGCAUAAUGGUCGCGAGUAUCCCUCCUCAGGAGAAGACUGCGGGUUCGAGUCCCGUACGGAACG [U7C G12A A20C A21G C24A C27A A36C] | ≤ 0.5
19 | GUUCCGCUGGCGUAAUGGUAACGCGUCUCCCUCGUUUGGAGAAGACUGCGGGUUCGAGUCCCGUACGGAACG [U7C C34G A36U A37U] | ≤ 0.5

Row | Variant | yeast fitness
20 | GUUCCGCUGGCGUAAUGGUAACGCGUCUCCCUUCUAAGGAGAAGACUGUGGGUUCGAGUCCCGUACGGAUCG [U7C C33U C49U A70U] | ≤ 0.5
21 | GUUCCGCUGGCGUAAUGGUAACGCGUCUCCGUCUUAAGGAGAAGACUGCGGGUUUGAAUCUCGUACGGAACG [U7C C31G C34U C55U G58A C61U] | 0.666
22 | GUUCCGCUGGCGUAAUGGUAACGCGUCUCCCUCCUAAGGAACAGACUGCCGGUUCGAGUCCCGUACGGACCG [U7C G41A A42C G50C A70C] | ≤ 0.5
23 | GUUCCGCUGGCGUAAUGGUAACGCGUCUCCCUCCUAAGGAGAAGAAUGCGGGUUCGAGUCCCGUACGGAACG [U7C C46A] | 0.798
24 | GUUCCGCUGGCGUAAUGGUAACGCGUCUCCCUCCUAAGGAGAAGACUGAGGGUUCGAGUCCCGUACUGAACG [U7C C49A G67U] | 0.59
25 | GUUCCGCUGGCGUAAUGGUAACCCGUCUCCCUCCUAAGGAGAAGACUGCGGAUUCGAGUCCCGUACGGAACG [U7C G23C G52A] | 0.591
26 | GUUCCGCUGGCGUAAUGGUAACGCGUCUCCCUCCUAAGAAGAAGACUGCGGGUUCGAGUCCCGUACGGAACG [U7C G39A] | 0.913
27 | GUUCCGCUGGCGUAAUGGUAACGCGUCUCCCUCCUAAGGAGAAGAAUGCGAGAUCGAGUCCAGUACGAAACG [U7C C46A G51A U53A C62A G68A] | 0.579
28 | GUUCCGCUGGCGUAAUGGUAACGCGUCUCCCUUCUAAGGAGAAGACUGCGGGUUCGAGUCCCGUACGGAACG [U7C C33U] | 0.713
29 | GUUCCGCUGGCGUAAUGGUAACGCGUCUCCCUCCUAAGGAACAGACUGCCGGUUCGAGUCCUGUACGGAACG [U7C G41A A42C G50C C62U] | ≤ 0.5
30 | GUUCCGCUGGCGUAAUGGUAACGCGUCUCCCUCCUAACGAGAAGACUGAGGGUUCAAGUCGCGUACGGAACG [U7C G38C C49A G56A C61G] | ≤ 0.5
31 | GUUCCGCUGGCGUAAUGGUAACCCGUCUCCCUCCUAAGGAGAAGACUGCGGGUUCGAGUCCCGUACGGAACG [U7C G23C] | 0.671
32 | GUUCCGCUGGCGUAAUGGUAACGCGUCUCCCUCCUAACGAGAAGACUGAGGGUUCGAGUCCCGUACGGAACG [U7C G38C C49A] | 0.618
33 | GUUCCGCUGGCGUAAUGGUAACGCGUCUCCCUCCUAAGGAGAAGACUACGGGUUCGAGUCCCGUACGGCACG [U7C G48A A69C] | 0.695
34 | GUUCCGCUGGCGUAAUGGUAACGCGUCUCCCUCCUAAGGAGAAGACUGCGGGUUAGAGUCCCGUACGGAACG [U7C C55A] | 0.567
35 | GUUCCGCUGGCGUAAUGGUAACGCGUCUCCCUCCUAAGGAGAAGACUGCGGGUUGGAGUCCCGUACGGAACG [U7C C55G] | 0.628
36 | GUUCCGCUGGCGUAAUGGUAACGCGUCUCCCUCCUAAGGAGAAGAUUGCGGGUUCGAGUCACUUACAGAACG [U7C C46U C61A G63U G67A] | ≤ 0.5
37 | GUUCCGCUGCCGUAAUGGUAACGCGUCUCCCUCCUAAGGAGACGACUGCGGGUUCGAGUCCCGUACGGAACG [U7C G10C A43C] | 0.549
